Source: ChEMBL document CHEMBL1153413, “Pyranonaphthoquinone lactones: a new class of AKT selective kinase inhibitors alkylate a regulatory loop cysteine” (J Med Chem, 2009)
Calls of active or inactive are those of the source. The calls are words filed in the database; no cut-off is given here.

Assays:
[1] = target: T1, RAC-alpha serine/threonine-protein kinase (Homo sapiens, UniProt P31749); test: Inhibition of AKT
[2] = Cytotoxicity against human MDA468 cells expressing AKT; type: functional, cell-based, MDA-MB-468; conditions: Homo sapiens, MDA-MB-468
[3] = target: RAC-alpha serine/threonine-protein kinase (Homo sapiens, UniProt P31749, C310A); test: Inhibition of AKT C310A mutant
[4] = target: RAC-alpha serine/threonine-protein kinase (Homo sapiens, UniProt P31749, C296A); test: Inhibition of AKT C296A mutant
[5] = tested on: RAC-alpha serine/threonine-protein kinase (Homo sapiens), P31749 [C296A,C310A]; test: Inhibition of AKT C296A/C310A mutant up to 40 uM
[6] = target: Tyrosine-protein kinase ABL1 (Homo sapiens) (UniProt P00519); test: Inhibition of ABL1 at 1 uM
In short: (§1)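 Single-concentration (1 µM) selectivity screen run as an outsourced commercial panel of 45 kinases.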

[7] = target: T1, RAC-alpha serine/threonine-protein kinase; test: Inhibition of AKT1 at 1 uM; in short: as §1
[8] = target: RAC-beta serine/threonine-protein kinase (Homo sapiens) (UniProt P31751); test: Inhibition of AKT2 at 1 uM; in short: as §1
[9] = target: Tyrosine-protein kinase BTK (Homo sapiens) (UniProt Q06187); test: Inhibition of BTK at 1 uM; in short: as §1
[10] = target: Cyclin-dependent kinase 1/cyclin B1 (Homo sapiens) (UniProt P06493+P14635); test: Inhibition of CDK1/cyclin B at 1 uM; type: protein-complex assay; in short: as §1
Chain of Cyclin-dependent kinase 1/cyclin B1 (Homo sapiens) (P06493 whole entry, looked up): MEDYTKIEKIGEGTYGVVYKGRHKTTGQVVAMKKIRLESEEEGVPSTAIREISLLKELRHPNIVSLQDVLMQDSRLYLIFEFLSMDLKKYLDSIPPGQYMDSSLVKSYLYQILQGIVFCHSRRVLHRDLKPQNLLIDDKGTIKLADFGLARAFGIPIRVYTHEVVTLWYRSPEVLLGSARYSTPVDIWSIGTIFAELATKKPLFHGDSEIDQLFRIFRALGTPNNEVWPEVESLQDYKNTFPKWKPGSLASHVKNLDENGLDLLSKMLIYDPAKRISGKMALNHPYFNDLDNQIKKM
Chain of Cyclin-dependent kinase 1/cyclin B1 (Homo sapiens) (P14635 whole entry, looked up): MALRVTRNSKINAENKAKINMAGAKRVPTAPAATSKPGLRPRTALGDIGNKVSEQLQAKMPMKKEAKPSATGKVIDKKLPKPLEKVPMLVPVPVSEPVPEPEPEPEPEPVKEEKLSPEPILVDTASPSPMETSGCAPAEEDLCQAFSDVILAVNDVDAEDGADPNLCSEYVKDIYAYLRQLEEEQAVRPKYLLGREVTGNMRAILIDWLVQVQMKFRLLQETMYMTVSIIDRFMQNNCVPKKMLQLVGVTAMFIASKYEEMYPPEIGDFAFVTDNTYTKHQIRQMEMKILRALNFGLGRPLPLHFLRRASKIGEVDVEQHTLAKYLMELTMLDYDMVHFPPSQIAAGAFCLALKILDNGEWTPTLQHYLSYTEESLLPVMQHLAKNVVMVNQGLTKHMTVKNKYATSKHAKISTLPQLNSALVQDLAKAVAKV

[11] = target: Cyclin-dependent kinase 2 (Homo sapiens) (UniProt P24941); test: Inhibition of CDK2/cyclin A at 1 uM; in short: as §1
[12] = target: Serine/threonine-protein kinase Chk1 (Homo sapiens) (UniProt O14757); test: Inhibition of CHEK1 at 1 uM; in short: as §1
Chain of Serine/threonine-protein kinase Chk1 (Homo sapiens) (O14757 whole entry): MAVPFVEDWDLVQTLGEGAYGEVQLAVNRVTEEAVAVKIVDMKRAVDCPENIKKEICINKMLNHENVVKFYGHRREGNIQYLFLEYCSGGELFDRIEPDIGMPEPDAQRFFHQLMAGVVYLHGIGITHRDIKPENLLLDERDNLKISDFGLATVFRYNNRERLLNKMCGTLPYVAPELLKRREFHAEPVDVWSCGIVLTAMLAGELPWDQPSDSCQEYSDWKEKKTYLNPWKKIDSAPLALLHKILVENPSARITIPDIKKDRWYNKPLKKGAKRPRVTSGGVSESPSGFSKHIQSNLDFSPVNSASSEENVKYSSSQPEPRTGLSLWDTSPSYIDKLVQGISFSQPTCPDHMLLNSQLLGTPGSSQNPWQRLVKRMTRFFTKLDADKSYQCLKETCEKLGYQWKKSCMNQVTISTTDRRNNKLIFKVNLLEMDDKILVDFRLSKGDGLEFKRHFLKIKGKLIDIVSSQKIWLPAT

[13] = target: Macrophage colony-stimulating factor 1 receptor (Homo sapiens) (UniProt P07333); test: Inhibition of CSF1R at 1 uM; in short: as §1
[14] = target: Tyrosine-protein kinase CSK (Homo sapiens) (UniProt P41240); test: Inhibition of CSK at 1 uM; in short: as §1
[15] = target: Epidermal growth factor receptor (Homo sapiens) (UniProt P00533); test: Inhibition of EGFR at 1 uM; in short: as §1
[16] = target: Receptor tyrosine-protein kinase erbB-4 (Homo sapiens) (UniProt Q15303); test: Inhibition of ERBB4 at 1 uM; in short: as §1
[17] = target: Fibroblast growth factor receptor 1 (Homo sapiens) (UniProt P11362); test: Inhibition of FGFR1 at 1 uM; in short: as §1
[18] = target: Vascular endothelial growth factor receptor 1 (Homo sapiens) (UniProt P17948); test: Inhibition of FLT1 at 1 uM; in short: as §1
[19] = target: Receptor-type tyrosine-protein kinase FLT3 (Homo sapiens) (UniProt P36888); test: Inhibition of FLT3 at 1 uM; in short: as §1
[20] = target: Tyrosine-protein kinase Fyn (Homo sapiens) (UniProt P06241); test: Inhibition of FYN at 1 uM; in short: as §1
[21] = target: Insulin-like growth factor 1 receptor (Homo sapiens) (UniProt P08069); test: Inhibition of IGF1R at 1 uM; in short: as §1
[22] = target: Inhibitor of nuclear factor kappa-B kinase subunit beta (Homo sapiens) (UniProt O14920); test: Inhibition of IKBKB at 1 uM; in short: as §1
[23] = target: Insulin receptor (Homo sapiens) (UniProt P06213); test: Inhibition of INSR at 1 uM; in short: as §1
[24] = target: Vascular endothelial growth factor receptor 2 (Homo sapiens) (UniProt P35968); test: Inhibition of KDR at 1 uM; in short: as §1
[25] = target: Tyrosine-protein kinase Lck (Homo sapiens) (UniProt P06239); test: Inhibition of LCK at 1 uM; in short: as §1
Chain of Tyrosine-protein kinase Lck (Homo sapiens) (P06239 2-509 limits assumed): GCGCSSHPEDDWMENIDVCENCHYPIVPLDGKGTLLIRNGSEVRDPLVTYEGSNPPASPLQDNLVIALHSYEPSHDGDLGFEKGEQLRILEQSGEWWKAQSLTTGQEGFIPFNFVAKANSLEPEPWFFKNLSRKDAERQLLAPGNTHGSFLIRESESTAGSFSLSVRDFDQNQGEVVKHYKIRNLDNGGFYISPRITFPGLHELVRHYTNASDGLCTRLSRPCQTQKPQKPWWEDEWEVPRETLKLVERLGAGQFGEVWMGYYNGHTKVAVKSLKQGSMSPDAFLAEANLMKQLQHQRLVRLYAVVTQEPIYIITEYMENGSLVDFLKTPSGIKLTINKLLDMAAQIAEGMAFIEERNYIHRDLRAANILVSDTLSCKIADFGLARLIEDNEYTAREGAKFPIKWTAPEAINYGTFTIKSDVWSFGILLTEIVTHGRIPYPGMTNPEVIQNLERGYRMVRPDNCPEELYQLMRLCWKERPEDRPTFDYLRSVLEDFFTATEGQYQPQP

[26] = target: Dual specificity mitogen-activated protein kinase kinase 1 (Homo sapiens) (UniProt Q02750); test: Inhibition of MAP2K1 at 1 uM; in short: as §1
[27] = target: Mitogen-activated protein kinase kinase kinase kinase 5 (Homo sapiens) (UniProt Q9Y4K4); test: Inhibition of MAP4K5 at 1 uM; in short: as §1
[28] = target: Mitogen-activated protein kinase 1 (Homo sapiens) (UniProt P28482); test: Inhibition of MAPK1 at 1 uM; in short: as §1
[29] = target: Mitogen-activated protein kinase 14 (Homo sapiens) (UniProt Q16539); test: Inhibition of MAPK14 at 1 uM; in short: as §1
[30] = target: Mitogen-activated protein kinase 3 (Homo sapiens) (UniProt P27361); test: Inhibition of MAPK3 at 1 uM; in short: as §1
[31] = target: Hepatocyte growth factor receptor (Homo sapiens) (UniProt P08581); test: Inhibition of MET at 1 uM; in short: as §1
[32] = target: Serine/threonine-protein kinase Nek2 (Homo sapiens) (UniProt P51955); test: Inhibition of NEK2 at 1 uM; in short: as §1
[33] = target: High affinity nerve growth factor receptor (Homo sapiens) (UniProt P04629); test: Inhibition of NTRK1 at 1 uM; in short: as §1
[34] = target: Platelet-derived growth factor receptor alpha (Homo sapiens) (UniProt P16234); test: Inhibition of PDGFRA at 1 uM; in short: as §1
[35] = target: Platelet-derived growth factor receptor beta (Homo sapiens) (UniProt P09619); test: Inhibition of PDGFRB at 1 uM; in short: as §1
[36] = target: Serine/threonine-protein kinase PLK1 (Homo sapiens) (UniProt P53350); test: Inhibition of PLK1 at 1 uM; in short: as §1
Chain of Serine/threonine-protein kinase PLK1 (Homo sapiens) (P53350 whole entry): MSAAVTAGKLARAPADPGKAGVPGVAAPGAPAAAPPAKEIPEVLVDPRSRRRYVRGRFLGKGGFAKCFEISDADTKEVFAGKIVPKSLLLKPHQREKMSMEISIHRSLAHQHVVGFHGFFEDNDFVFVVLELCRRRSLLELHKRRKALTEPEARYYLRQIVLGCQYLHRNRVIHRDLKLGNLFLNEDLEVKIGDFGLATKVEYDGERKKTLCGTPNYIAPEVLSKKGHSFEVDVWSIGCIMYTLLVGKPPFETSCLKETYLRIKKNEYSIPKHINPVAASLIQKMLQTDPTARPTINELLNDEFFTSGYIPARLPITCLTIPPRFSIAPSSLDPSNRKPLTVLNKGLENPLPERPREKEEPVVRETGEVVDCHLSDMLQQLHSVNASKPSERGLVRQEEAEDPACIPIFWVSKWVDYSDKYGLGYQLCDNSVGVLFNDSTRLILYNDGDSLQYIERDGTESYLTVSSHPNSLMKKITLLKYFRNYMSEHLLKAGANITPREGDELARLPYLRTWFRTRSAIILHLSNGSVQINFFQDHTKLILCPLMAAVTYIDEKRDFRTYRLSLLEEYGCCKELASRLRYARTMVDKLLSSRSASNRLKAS

[37] = target: cAMP-dependent protein kinase catalytic subunit alpha (Homo sapiens) (UniProt P17612); test: Inhibition of PRKACA at 1 uM; in short: as §1
[38] = target: Protein kinase C alpha type (Homo sapiens) (UniProt P17252); test: Inhibition of PRKCA at 1 uM; in short: as §1
[39] = target: Protein kinase C theta type (Homo sapiens) (UniProt Q04759); test: Inhibition of PRKCQ at 1 uM; in short: as §1
[40] = target: Focal adhesion kinase 1 (Homo sapiens) (UniProt Q05397); test: Inhibition of PTK2 at 1 uM; in short: as §1
Chain of Focal adhesion kinase 1 (Homo sapiens) (Q05397 2-1052 limits assumed): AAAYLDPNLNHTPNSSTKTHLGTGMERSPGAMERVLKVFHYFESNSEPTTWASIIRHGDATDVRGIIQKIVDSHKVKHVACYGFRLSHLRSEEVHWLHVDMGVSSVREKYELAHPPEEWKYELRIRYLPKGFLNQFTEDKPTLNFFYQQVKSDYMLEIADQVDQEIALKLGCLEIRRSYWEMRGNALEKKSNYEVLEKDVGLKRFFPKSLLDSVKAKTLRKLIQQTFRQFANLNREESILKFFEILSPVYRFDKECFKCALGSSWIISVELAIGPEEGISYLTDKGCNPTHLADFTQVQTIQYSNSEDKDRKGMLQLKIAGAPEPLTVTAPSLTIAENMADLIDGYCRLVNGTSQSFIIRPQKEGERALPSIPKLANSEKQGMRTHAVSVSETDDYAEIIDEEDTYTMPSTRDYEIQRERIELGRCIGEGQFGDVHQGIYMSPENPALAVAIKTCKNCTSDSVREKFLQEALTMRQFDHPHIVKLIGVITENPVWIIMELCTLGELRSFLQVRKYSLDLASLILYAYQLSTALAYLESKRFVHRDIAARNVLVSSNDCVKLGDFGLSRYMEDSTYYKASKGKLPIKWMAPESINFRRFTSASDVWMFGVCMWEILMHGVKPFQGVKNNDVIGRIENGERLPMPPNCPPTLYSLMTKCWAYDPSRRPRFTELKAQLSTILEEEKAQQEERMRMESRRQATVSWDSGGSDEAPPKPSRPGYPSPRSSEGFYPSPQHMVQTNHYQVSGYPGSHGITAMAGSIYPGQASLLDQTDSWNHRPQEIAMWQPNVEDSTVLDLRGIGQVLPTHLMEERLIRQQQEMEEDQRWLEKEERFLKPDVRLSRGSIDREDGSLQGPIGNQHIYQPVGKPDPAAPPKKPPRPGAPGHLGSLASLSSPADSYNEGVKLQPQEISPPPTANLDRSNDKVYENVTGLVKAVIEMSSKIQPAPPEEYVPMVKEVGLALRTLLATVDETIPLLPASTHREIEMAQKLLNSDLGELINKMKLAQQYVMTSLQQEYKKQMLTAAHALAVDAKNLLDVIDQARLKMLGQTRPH

[41] = target: Rho-associated protein kinase 1 (Homo sapiens) (UniProt Q13464); test: Inhibition of ROCK1 at 1 uM; in short: as §1
[42] = target: Ribosomal protein S6 kinase beta-1 (Homo sapiens) (UniProt P23443); test: Inhibition of RPS6KB1 at 1 uM; in short: as §1
Chain of Ribosomal protein S6 kinase beta-1 (Homo sapiens) (P23443 whole entry, looked up): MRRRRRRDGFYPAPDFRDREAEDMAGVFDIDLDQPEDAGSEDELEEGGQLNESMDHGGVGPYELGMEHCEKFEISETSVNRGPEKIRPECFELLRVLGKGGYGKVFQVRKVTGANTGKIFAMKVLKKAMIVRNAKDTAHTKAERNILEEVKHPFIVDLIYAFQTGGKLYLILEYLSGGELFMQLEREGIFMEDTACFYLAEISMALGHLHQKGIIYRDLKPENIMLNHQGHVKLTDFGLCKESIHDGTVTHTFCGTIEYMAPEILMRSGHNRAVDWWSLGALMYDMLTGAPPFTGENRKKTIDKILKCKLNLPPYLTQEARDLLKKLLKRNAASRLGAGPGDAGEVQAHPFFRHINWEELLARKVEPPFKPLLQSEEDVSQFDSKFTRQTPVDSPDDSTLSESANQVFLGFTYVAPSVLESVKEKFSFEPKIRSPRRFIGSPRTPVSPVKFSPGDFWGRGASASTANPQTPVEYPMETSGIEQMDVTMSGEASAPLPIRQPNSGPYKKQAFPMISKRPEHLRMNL

[43] = target: Serine/threonine-protein kinase Sgk1 (Homo sapiens) (UniProt O00141); test: Inhibition of SGK at 1 uM; in short: as §1
[44] = target: Proto-oncogene tyrosine-protein kinase Src (Homo sapiens) (UniProt P12931); test: Inhibition of SRC at 1 uM; in short: as §1
[45] = target: Aurora kinase A (Homo sapiens) (UniProt O14965); test: Inhibition of STK6 at 1 uM; in short: as §1
[46] = target: Tyrosine-protein kinase SYK (Homo sapiens) (UniProt P43405); test: Inhibition of SYK at 1 uM; in short: as §1
[47] = target: Tyrosine-protein kinase Yes (Homo sapiens) (UniProt P07947); test: Inhibition of YES1 at 1 uM; in short: as §1
[48] = target: Ephrin type-A receptor 1 (Homo sapiens) (UniProt P21709); test: Inhibition of EPHA1 at 1 uM; in short: as §1
[49] = target: Tyrosine-protein kinase Lyn (Homo sapiens) (UniProt P07948); test: Inhibition of LYN A at 1 uM; in short: as §1
Chain of Tyrosine-protein kinase Lyn (Homo sapiens) (P07948 2-512 limits assumed): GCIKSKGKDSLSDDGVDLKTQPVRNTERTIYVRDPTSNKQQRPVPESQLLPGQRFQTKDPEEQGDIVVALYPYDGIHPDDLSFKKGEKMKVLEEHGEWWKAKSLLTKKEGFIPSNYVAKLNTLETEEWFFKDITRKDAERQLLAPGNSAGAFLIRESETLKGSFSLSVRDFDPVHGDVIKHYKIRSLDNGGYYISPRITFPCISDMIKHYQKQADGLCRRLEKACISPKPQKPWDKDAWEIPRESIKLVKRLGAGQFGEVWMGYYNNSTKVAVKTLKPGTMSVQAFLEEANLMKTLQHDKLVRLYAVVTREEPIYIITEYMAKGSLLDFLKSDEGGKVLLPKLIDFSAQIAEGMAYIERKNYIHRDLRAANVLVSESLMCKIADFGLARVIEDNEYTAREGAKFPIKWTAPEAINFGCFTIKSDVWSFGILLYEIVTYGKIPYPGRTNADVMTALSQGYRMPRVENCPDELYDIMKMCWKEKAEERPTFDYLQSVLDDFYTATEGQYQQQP

T1 sequence (P31749 whole entry): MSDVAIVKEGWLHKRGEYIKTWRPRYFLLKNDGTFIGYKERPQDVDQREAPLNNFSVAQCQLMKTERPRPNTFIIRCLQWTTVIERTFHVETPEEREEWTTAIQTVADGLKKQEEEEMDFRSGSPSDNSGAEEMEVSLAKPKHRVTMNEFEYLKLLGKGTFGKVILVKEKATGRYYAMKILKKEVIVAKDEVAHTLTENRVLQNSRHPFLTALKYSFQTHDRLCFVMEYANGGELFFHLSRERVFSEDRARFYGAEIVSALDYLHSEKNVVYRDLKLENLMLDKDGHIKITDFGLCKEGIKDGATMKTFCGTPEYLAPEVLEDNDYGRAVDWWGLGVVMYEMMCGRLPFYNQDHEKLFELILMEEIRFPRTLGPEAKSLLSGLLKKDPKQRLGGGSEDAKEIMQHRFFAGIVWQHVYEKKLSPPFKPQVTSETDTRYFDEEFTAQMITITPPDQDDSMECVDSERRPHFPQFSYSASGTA

C[C@H]1O[C@@H]2CC(=O)O[C@@H]2C2=C1C(=O)c1c(ccc([C@H]3C[C@@H](N(C)C)[C@H](O)[C@@H](C)O3)c1O)C2=O [LACTOQUINOMYCIN]
IC50 [1]: 0.149 µM
IC50 [2]: 0.05 µM
IC50 [3]: 38.5 µM
IC50 [4]: 30.4 µM
Activity [5]: inactive
inhibition [6]: 0%
inhibition [7]: 92%
inhibition [8]: 99%
inhibition [9]: 1%
inhibition [10]: 2%
inhibition [11]: 0%
inhibition [12]: 10%
inhibition [13]: 6%
inhibition [14]: 0%
inhibition [15]: 26%
inhibition [16]: 5%
inhibition [17]: 38%
inhibition [18]: 29%
inhibition [19]: 4%
inhibition [20]: 17%
inhibition [21]: 2%
inhibition [22]: 41%
inhibition [23]: 1%
inhibition [24]: 21%
inhibition [25]: 0%
inhibition [26]: 0%
inhibition [27]: 34%
inhibition [28]: 6%
inhibition [29]: 49%
inhibition [30]: 7%
inhibition [31]: 14%
inhibition [32]: 0%
inhibition [33]: 14%
inhibition [34]: 15%
inhibition [35]: 32%
inhibition [36]: 0%
inhibition [37]: 0%
inhibition [38]: 16%
inhibition [39]: 22%
inhibition [40]: 12%
inhibition [41]: 1%
inhibition [42]: 16%
inhibition [43]: 20%
inhibition [44]: 0%
inhibition [45]: 17%
inhibition [46]: 2%
inhibition [47]: 14%
inhibition [48]: 8%
inhibition [49]: 3%
